Published values pooled from the literature.
Lines come from different studies, so protocols differ.
Effect on: cell growth or viability

NC(=S)NN=Cc1ccc(OC(=O)CN2C(=O)CSC2=O)c(Cl)c1 gave a viability of > 70% (HEK293; MTT; 50 µg/mL, 24 h).
The viability of Nc1ccn([C@@H]2O[C@H](CO)[C@@H](O)C2(F)F)c(=O)n1 is reported as 83.8% (HEK293; MTT; 0.625 µg/mL, 24 h).
Cc1ccc(S(=O)(=O)NNc2ccc([N+](=O)[O-])cc2[N+](=O)[O-])cc1 gave a viability of 82.7% (HEK293; MTT; 62.5 µg/mL).
The CC50 of CCOC(=O)c1cnc2c([N+](=O)[O-])cc(C(F)(F)F)cc2c1NCc1ccc(C(F)(F)F)cc1 is reported as ~9 µM (HEK293; resazurin; 72 h).
With CC(C)(C)CNc1nc(-c2cccs2)nc(Cl)c1-c1c(F)cc(C#N)cc1F the CC50 was > 50 µM (HEK293; resazurin; 48 h).
CCOC(=O)C1=C(CN2CCC[C@@H]2C(=O)Nc2ccc(B(O)O)cc2)NC(c2nccs2)=N[C@H]1c1ccc(F)cc1Br gave a CC50 of 26.5 µM (HePAD38; CCK-8; 6 days).
CC(C)[C@@H](C)Nc1nc(-c2cccs2)nc(Cl)c1-c1c(F)cc([N+](=O)[O-])cc1F gave a CC50 of 20.2 µM (HEK293; resazurin; 48 h).
With CCOc1cc(C=NNC(N)=S)ccc1OC(=O)CN1C(=O)CSC1=O the viability was > 70% (HEK293; MTT; 40 µg/mL, 24 h).
The CC50 of CCOC(=O)C1=C(CN2CCC[C@@H]2C(=O)Nc2cccc(B(O)O)c2)NC(c2nccs2)=N[C@H]1c1ccc(F)cc1Br is reported as 18.4 µM (HePAD38; CCK-8; 6 days).
C#Cc1cc(F)c(-c2c(Cl)nc(-c3cccs3)nc2NCC2(C)N=N2)c(F)c1 has a CC50 of > 20 µM (HEK293; resazurin; 48 h).
